Laboratory results as given in ChEMBL document CHEMBL1141573, “Quinolone 3-carboxylic acid pharmacophore: design of second generation HIV-1 integrase inhibitors” (J Med Chem, 2008).
Activity calls are given as the source filed them. The calls are words filed in the database; no cut-off is given here.

Tests used:
[1] = molecular target: T1, Human immunodeficiency virus type 1 integrase (Human immunodeficiency virus 1, UniProt Q7ZJM1); experiment: Inhibition of HIV1 integrase strand transfer activity
[2] = Cytotoxicity against human MT4 cells; assay type: cell-based
Procedure, shortened: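 Viability of mock-infected MT-4 cells after 5 days of incubation, measured by MTT reduction to formazan read spectrophotometrically; CC50 derived.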

[3] = molecular target: T1, Human immunodeficiency virus type 1 integrase; experiment: Inhibition of HIV1 integrase 3'-end processing activity
Procedure, shortened: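 Wild-type recombinant IN, 200 nM final, preincubated with inhibitor at 30 °C for 30 min in buffer with 7.5 mM MnCl2, 10% DMSO, 25 mM MOPS pH 7.2. Then 20 nM 5′-32P-labeled 21-mer U5 LTR duplex substrate added, incubated a further 1 h. 21-mer to 19-mer conversion gives % inhibition versus DNA-alone and no-drug controls. IC50 from log concentration versus % inhibition.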

[4] = molecular target: Human immunodeficiency virus type 1 integrase (Human immunodeficiency virus 1) (UniProt Q7ZJM1); experiment: Inhibition of HIV1 integrase at 100 uM
Procedure, shortened: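 Wild-type recombinant IN (200 nM final) preincubated with compound 30 min at 30 °C in buffer with 7.5 mM MnCl2, 10% DMSO, MOPS pH 7.2. Then 20 nM 5′-32P-labeled 21-mer U5 LTR duplex added for 1 h. Reactions quenched with formamide loading dye. Conversion to 19-mer (3′-processing) and strand transfer products gives % inhibition versus DNA alone and DNA plus IN.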

[5] = system: Human immunodeficiency virus 1; experiment: Antiviral activity against HIV1 in MT4 cells assessed as inhibition of viral-induced cytopathic effect by MTT method; assay type: functional, organism-based; details: Human immunodeficiency virus 1, MT4
Procedure, shortened: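 MT-4 cells (RPMI 1640 with 10% heat-inactivated FCS, 2 mM L-glutamine, 37 °C, 5% CO2) infected with 100–300 CCID50 of HIV-1(IIIB) in presence of 5-fold serial compound dilutions. Viral CPE read by MTT reduction to formazan measured spectrophotometrically. IC50 = concentration giving 50% protection against CPE.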

T1 sequence (Q7ZJM1 whole entry): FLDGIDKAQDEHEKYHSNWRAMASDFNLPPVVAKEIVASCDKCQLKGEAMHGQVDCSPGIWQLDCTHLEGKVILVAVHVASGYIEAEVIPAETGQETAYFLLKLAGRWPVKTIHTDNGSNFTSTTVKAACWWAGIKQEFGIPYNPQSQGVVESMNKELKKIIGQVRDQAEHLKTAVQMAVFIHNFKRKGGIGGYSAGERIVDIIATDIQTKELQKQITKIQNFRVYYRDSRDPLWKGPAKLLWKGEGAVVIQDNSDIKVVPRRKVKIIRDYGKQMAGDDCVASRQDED
Chain of Human immunodeficiency virus type 1 integrase (Human immunodeficiency virus 1) (Q7ZJM1 as listed by the source): as the sequence (Q7ZJM1 whole entry) above

O=C(O)C1CCCCC1C(=O)Nc1ccc(Oc2cccc3ccccc23)cc1 (stereo unspecified)
IC50 [1]: 34 µM | CC50 [2]: 3.5 µM | IC50 [3]: > 100 µM

Cc1ccc(C(=O)O)cc1NC(=O)CSc1nc2ccccc2s1
IC50 [1]: 17 µM | IC50 [3]: 63 µM

O=C(O)c1ccccc1SCCSc1ccccc1C(=O)O
Activity [4]: inactive

CCN(C(=O)CCC(=O)O)c1nc(CC(=O)Nc2ccc(Cl)cc2)cs1
Activity [4]: inactive

O=C(O)C1CC(=O)N(c2ccc(OCc3c(F)cccc3Cl)cc2)C1 (stereo unspecified)
Activity [4]: inactive

COc1cc(CNc2nn[nH]n2)ccc1OCc1c(Cl)cccc1Cl
Activity [4]: inactive

CCOc1cc(/C=C2\C(=O)N(c3nnn[nH]3)N=C2C)cc(Cl)c1OCC
IC50 [1]: 4 µM | IC50 [3]: 7 µM

CCOc1cc(CNc2nn[nH]n2)ccc1OCc1ccccc1
Activity [4]: inactive

O=C(Nc1ccccc1C(=O)O)c1ccc(CN2CCc3ccccc3C2)cc1
Activity [4]: inactive

Cc1ccc(OCc2nnc(SC(C)C(=O)O)n2-c2ccccc2)cc1 (stereo unspecified)
Activity [4]: inactive

O=C(O)CSc1nnc(COc2cccc3ccccc23)o1
Activity [4]: inactive

O=C(CSc1nnc(-c2ccc(Cl)cc2)n1-c1ccccc1)N/N=C/c1ccccc1C(=O)O
Activity [4]: inactive

O=C(O)CSc1nc(-c2cccs2)cc(C(F)(F)F)n1
IC50 [1]: > 100 µM | IC50 [3]: > 100 µM

COc1cc(/C=C2\C(=O)N(c3nnn[nH]3)N=C2C)cc(Cl)c1OC
IC50 [1]: 4 µM | IC50 [3]: 5 µM

COc1cc(CNc2nn[nH]n2)ccc1OCc1c(F)cccc1Cl
Activity [4]: inactive

O=C(O)c1ccccc1NC(=O)c1ccccc1S(=O)(=O)Nc1ccc(Oc2ccccc2)cc1
IC50 [1]: 18 µM | IC50 [3]: 42 µM

COc1cccc(NC(=O)c2sc3[nH]c(=O)c(C(=O)O)cc3c2N)c1
IC50 [1]: 43 µM | IC50 [3]: 82 µM

O=C(O)CSc1nnc(-c2ccco2)c(-c2ccco2)n1
IC50 [1]: 5 µM | IC50 [3]: 18 µM

COc1cc(CNc2nn[nH]n2)ccc1OCc1ccc(F)cc1
Activity [4]: inactive

CCOc1cc(/C=C2\C(=O)N(c3nnn[nH]3)N=C2C)ccc1OC
IC50 [1]: 59 µM | IC50 [3]: 75 µM

O=C(O)CSc1nc(Nc2ccccc2)nc(N2CCOCC2)n1
IC50 [1]: > 100 µM | IC50 [3]: > 100 µM

O=C(O)C1CC(=O)N(c2ccc(OCc3ccccc3Cl)cc2)C1 (stereo unspecified)
Activity [4]: inactive

COc1ccc(/C=C2\C(=O)N(c3nnn[nH]3)N=C2C)cc1OCc1ccccc1Cl
IC50 [1]: 5 µM | IC50 [3]: 14 µM

CC1=NN(c2nnn[nH]2)C(=O)/C1=C\c1cc(Cl)c(O)c(Cl)c1
IC50 [1]: 13 µM | IC50 [3]: 11 µM

CCOc1cc(CNc2nn[nH]n2)cc(Cl)c1OCc1ccc(Cl)cc1
IC50 [1]: 52 µM | IC50 [3]: > 100 µM

Cc1cc(-c2cccnc2)c(C#N)c(SCC(=O)O)n1
Activity [4]: inactive

O=C(O)CSc1ccc(-c2nc3ccccc3[nH]2)cn1
Activity [4]: inactive

O=C(O)COc1ccc2c(-c3ccccc3)cc(=O)oc2c1
Activity [4]: inactive

COc1cc2c(cc1Cc1cccc(Cl)c1F)c(=O)c(C(=O)O)cn2[C@@H](CO)C(C)C
EC50 [5]: 0.0009 µM

CCn1nc(NC(=O)CCC(=O)O)c2cc3cc(C)ccc3nc21
Activity [4]: inactive

O=C(O)CSc1nc(-c2ccccc2)cc(C(F)(F)F)n1
IC50 [1]: > 100 µM | IC50 [3]: > 100 µM

COc1ccc2[nH]c(SCC(=O)Nc3cc(C(=O)O)ccc3C)nc2c1
Activity [4]: inactive

O=C(O)CCCC(=O)Nc1nc(-c2cccc3ccccc23)cs1
Activity [4]: inactive

COc1cc2c(cc1Cc1cccc(Cl)c1F)c(=O)c(C(=O)O)cn2CCO
EC50 [5]: 0.017 µM

CCn1c(CNC(=O)CCC(=O)O)cc2ccccc21
Activity [4]: inactive

CCOc1cc(N(CC)CC)ccc1/C=C1\C(=O)N(c2nnn[nH]2)N=C1C
IC50 [1]: 65 µM | IC50 [3]: 61 µM

CCn1nc(NC(=O)CCCC(=O)O)c2cc3cc(C)ccc3nc21
Activity [4]: inactive

COc1cc(CNc2nn[nH]n2)ccc1OCc1cccc(C)c1
Activity [4]: inactive

Cc1nn(-c2ccccc2)c2sc(-c3nnc(SCC(=O)O)o3)cc12
Activity [4]: inactive

CC(C)[C@H](CO)n1cc(C(=O)O)c(=O)c2cc(Cc3cccc(Cl)c3F)ccc21
EC50 [5]: 0.007 µM

COc1cc(C2NC(C(=O)O)CS2)ccc1OCc1c(Cl)cccc1Cl (stereo unspecified)
Activity [4]: inactive

COc1ccc(/C=N/Nc2nc(C(=O)O)cs2)cc1
Activity [4]: inactive

O=C(O)c1cn(CCO)c2ccc(Cc3cccc(Cl)c3F)cc2c1=O
EC50 [5]: 0.076 µM

O=C(O)CSCC(=O)Nc1nc(-c2ccccc2)cs1
Activity [4]: inactive

O=C(O)C1CC=CCC1C(=O)Nc1ccc(Cc2ccncc2)cc1 (stereo unspecified)
Activity [4]: inactive

Nc1c(C(=O)Nc2ccc(Cl)c(Cl)c2)sc2[nH]c(=O)c(C(=O)O)cc12
IC50 [1]: 5 µM | IC50 [3]: 14 µM

O=C(O)CSc1nnc2n(Cc3ccc(F)cc3)c3ccccc3n12
Activity [4]: inactive

CCOc1cc(C2NC(C(=O)O)CS2)ccc1OCc1cccc(C)c1 (stereo unspecified)
Activity [4]: inactive

O=C(O)c1cccc(OCC(O)Cn2cnc3ccccc32)c1 (stereo unspecified)
Activity [4]: inactive

Cc1ccc2[nH]c(CNC(=O)CCC(=O)O)cc2c1
Activity [4]: inactive

Cc1nc2ccccc2n1CC(O)COc1cccc(C(=O)O)c1 (stereo unspecified)
Activity [4]: inactive

O=C(Nc1ccccn1)c1ccc(NC(=O)C2CC=CCC2C(=O)O)cc1 (stereo unspecified)
Activity [4]: inactive

CCOc1cc(CNc2nn[nH]n2)ccc1OCc1ccc(C)cc1
Activity [4]: inactive

N#Cc1c(-c2ccc(Cl)cc2)cc(-c2ccccc2)nc1SCC(=O)O
IC50 [1]: 60 µM | IC50 [3]: 98 µM

COc1cc(CNc2nn[nH]n2)ccc1OCc1ccc(C)cc1
Activity [4]: inactive

Cc1ccc2nc(NC(=O)CSCC(=O)O)sc2c1
Activity [4]: inactive

Cc1ccc2nc(-c3ccc(NC(=O)/C=C/C(=O)O)cc3)sc2c1
IC50 [1]: 23 µM | IC50 [3]: 48 µM

COc1cc(CNc2nn[nH]n2)ccc1OCc1cccc(Cl)c1
Activity [4]: inactive

O=C(CSc1ncccc1C(=O)O)Nc1cccc2ccccc12
Activity [4]: inactive

COc1ccc(-c2nnc(SCC(=O)N/N=C/c3ccccc3C(=O)O)n2-c2ccccc2)cc1OC
Activity [4]: inactive

COc1cc(NC(=O)c2ccc3c(c2)C(=O)N(c2ccccc2OC)C3=O)c(C(=O)O)cc1OC
Activity [4]: inactive

O=C(O)c1c[nH]c2ccc(Cc3cccc(Cl)c3F)cc2c1=O
EC50 [5]: 0.805 µM

Cc1ccc(C)c(NC(=O)CSc2ncccc2C(=O)O)c1
Activity [4]: inactive

O=C(O)CN1C(=O)/C(=C2\SC(=S)N(C(Cc3ccccc3)C(=O)O)C2=O)c2ccccc21 (stereo unspecified)
IC50 [1]: 66 µM | IC50 [3]: 92 µM

Cc1ccc2nc(NC(=O)CCC(=O)O)sc2c1
Activity [4]: inactive

COc1ccc(-c2ccc(-c3nnn(C(C)C(=O)O)n3)cc2)cc1 (stereo unspecified)
Activity [4]: inactive

CCCn1nc(NC(=O)CCC(=O)O)c2cc3cc(C)ccc3nc21
Activity [4]: inactive

O=C(O)C(O)C(O)c1nc2cc3ccccc3cc2[nH]1 (stereo unspecified)
IC50 [1]: 46 µM | IC50 [3]: > 100 µM

COc1cc(CNc2nn[nH]n2)ccc1OCc1ccc(Cl)cc1
Activity [4]: inactive

Cc1cc(OCn2ccc(C(=O)O)n2)ccc1Cl
Activity [4]: inactive
